One may read the solubility as how much of the substance goes into solution per volume.

Each structure is given as a SMILES string. In brackets after ≈: the same amount, converted by molar mass.

K18 tau fragment (amino acids 244–369) bearing the P301L mutation (K18PL), sequence (P10636 561-686 P618L): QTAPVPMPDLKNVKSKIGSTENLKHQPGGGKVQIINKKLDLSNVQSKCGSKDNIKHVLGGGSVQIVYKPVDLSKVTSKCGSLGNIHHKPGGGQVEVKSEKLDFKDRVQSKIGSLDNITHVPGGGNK

The first series addresses K18 tau fragment (amino acids 244–369) bearing the P301L mutation (K18PL) (Homo sapiens, UniProt P10636, P618L). The series can be described thus: Heparin-induced K18PL tau fibrillization, thioflavin-T. The class given is biochemical.
Settings: not given
Put shortly:
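Heparin-induced fibrillization of the P301L K18 tau fragment (residues 244–369) in sodium acetate buffer, with test compound at a range of concentrations, each in triplicate. Read-out is thioflavin-T fluorescence of cross-beta fibrils. IC50 comes from a sigmoidal fit of the concentration-response, from one curve fit or the mean of 2 or more separate analyses. Maximal % inhibition is also reported.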
For the compound `Cc1n[nH]c(=O)c2c(N)scc12` [Compound 55, 7-Amino-4-methylthieno[3,4-d]pyridazin-1(2H)-one], the “Inhibition in the K18PL fibrillization assay” value is “near full inhibition”.
Same read-out and setting: the entry for `CCOC(=O)c1nn(-c2ccc(Cl)cc2)c(=O)c2c(N)sc(Cl)c12` [Compound 67, Ethyl 5-amino-7-chloro-3-(4-chlorophenyl)-4-oxo-3,4-dihydrothieno[3,4-d]pyridazine-1-carboxylate] is “near full inhibition”.
As to `CCOC(=O)c1nn(-c2ccc(Cl)cc2)c(=O)c2c(N)sc(Br)c12` [Compound 68, Ethyl 5-amino-7-bromo-3-(4-chlorophenyl)-4-oxo-3,4-dihydrothieno[3,4-d]pyridazine-1-carboxylate], the “Inhibition in the K18PL fibrillization assay” value is “near full inhibition”.
On the same count and under the same terms, next, `O=C(O)c1nn(-c2ccc(F)cc2)c(=O)c2c1CSC2=O` [Compound 70, 3-(4-Fluorophenyl)-4,5-dioxo-3,4,5,7-tetrahydrothieno[3,4-d]pyridazine-1-carboxylic acid]: “near full inhibition”.
On the same count and under the same terms, the entry for `CC(C)NC(=O)c1nn(-c2ccc(Cl)cc2)c(=O)c2c1CSC2=O` [Compound 72, 3-(4-Chlorophenyl)-N-isopropyl-4,5-dioxo-3,4,5,7-tetrahydrothieno[3,4-d]pyridazine-1-carboxamide] is “near full inhibition”.

Test system in a further series: not listed separately
The series can be described thus: Aqueous solubility in the sodium acetate buffer of the fibrillization assay. Format: physicochemical.
Settings: not given
Consider `CCOC(=O)c1nn(-c2ccc(F)cc2)c(=O)c2c(N)scc12` [Compound 26, Ethyl 5-amino-3-(4-fluorophenyl)-4-oxo-3,4-dihydrothieno[3,4-d]pyridazine-1-carboxylate], for which the solubility was above 200 µM.
Still for that read-out and setting: next, `CCOC(=O)c1nn(-c2ccccc2Cl)c(=O)c2c(N)scc12` [Compound 27, Ethyl 5-amino-3-(2-chlorophenyl)-4-oxo-3,4-dihydrothieno-[3,4-d]pyridazine-1-carboxylate]: 12.8 µM (≈ 4.48 µg/mL); `CCOC(=O)c1nn(-c2cccc(Cl)c2)c(=O)c2c(N)scc12` [Compound 28, Ethyl 5-amino-3-(3-chlorophenyl)-4-oxo-3,4-dihydrothieno-[3,4-d]pyridazine-1-carboxylate]: 32 µM (≈ 11.2 µg/mL).
On the same count and under the same terms, the figure for `CCOC(=O)c1nn(-c2ccc(C(F)(F)F)cc2)c(=O)c2c(N)scc12` [Compound 30, Ethyl 5-amino-4-oxo-3-(4-(trifluoromethyl)phenyl)-3,4-dihydrothieno[3,4-d]pyridazine-1-carboxylate] is 32 µM (≈ 12.3 µg/mL); for `CCOC(=O)c1nn(-c2ccc(OC(F)(F)F)cc2)c(=O)c2c(N)scc12` [Compound 31, Ethyl 5-amino-4-oxo-3-(4-(trifluoromethoxy)phenyl)-3,4-dihydrothieno[3,4-d]pyridazine-1-carboxylate] it is 12.8 µM (≈ 5.11 µg/mL); for `CCOC(=O)c1nn(-c2ccc(O)cc2)c(=O)c2c(N)scc12` [Compound 32, Ethyl 5-amino-3-(4-hydroxyphenyl)-4-oxo-3,4-dihydrothieno[3,4-d]pyridazine-1-carboxylate] it is 12.8 µM (≈ 4.24 µg/mL).
Same read-out and setting: next, `CCOC(=O)c1nn(-c2ccc(C(C)C)cc2)c(=O)c2c(N)scc12` [Compound 33, Ethyl 5-amino-3-(4-isopropylphenyl)-4-oxo-3,4-dihydrothieno[3,4-d]pyridazine-1-carboxylate]: 32 µM (≈ 11.4 µg/mL); `Nc1scc2c(C(=O)O)nn(-c3ccc(F)cc3)c(=O)c12` [Compound 34, 5-Amino-3-(4-fluorophenyl)-4-oxo-3,4-dihydrothieno[3,4-d]pyridazine-1-carboxylic acid]: above 200 µM.
Take `Nc1scc2c(C(=O)O)nn(-c3ccccc3Cl)c(=O)c12` [Compound 35, 5-Amino-3-(2-chlorophenyl)-4-oxo-3,4-dihydrothieno[3,4-d]pyridazine-1-carboxylic acid]: the solubility is above 200 µM.
The same measure, in the same setting: next, `Nc1scc2c(C(=O)O)nn(-c3cccc(Cl)c3)c(=O)c12` [Compound 36, 5-Amino-3-(3-chlorophenyl)-4-oxo-3,4-dihydrothieno[3,4-d]pyridazine-1-carboxylic acid]: 32 µM (≈ 10.3 µg/mL).
Still for that read-out and setting: the figure for `Nc1scc2c(C(=O)O)nn(-c3ccc(C(F)(F)F)cc3)c(=O)c12` [Compound 38, 5-Amino-4-oxo-3-(4-(trifluoromethyl)phenyl)-3,4-dihydrothieno[3,4-d]pyridazine-1-carboxylic acid] is above 200 µM; for `Nc1scc2c(C(=O)O)nn(-c3ccc(OC(F)(F)F)cc3)c(=O)c12` [Compound 39, 5-Amino-4-oxo-3-(4-(trifluoromethoxy)phenyl)-3,4-dihydrothieno[3,4-d]pyridazine-1-carboxylic acid] it is above 200 µM.
On the same count and under the same terms, the figure for `Nc1scc2c(C(=O)O)nn(-c3ccc(O)cc3)c(=O)c12` [Compound 40, 5-Amino-3-(4-hydroxyphenyl)-4-oxo-3,4-dihydrothieno[3,4-d]pyridazine-1-carboxylic acid] is above 200 µM; for `Nc1scc2c(C(=O)NC3CC3)nn(-c3ccccc3Cl)c(=O)c12` [Compound 45, 5-Amino-3-(2-chlorophenyl)-N-cyclopropyl-4-oxo-3,4-dihydrothieno[3,4-d]pyridazine-1-carboxamide] it is 80 µM (≈ 28.9 µg/mL); for `CC(C)NC(=O)c1nn(-c2cccc(Cl)c2)c(=O)c2c(N)scc12` [Compound 46, 5-Amino-3-(3-chlorophenyl)-N-isopropyl-4-oxo-3,4-dihydrothieno[3,4-d]pyridazine-1-carboxamide] it is 32 µM (≈ 11.6 µg/mL).
The compound `Nc1scc2c(C(=O)NC3CC3)nn(-c3ccc(C(F)(F)F)cc3)c(=O)c12` [Compound 47, 5-Amino-N-cyclopropyl-4-oxo-3-(4-(trifluoromethyl)-phenyl)-3,4-dihydrothieno[3,4-d]pyridazine-1-carboxamide] had a solubility of 80 µM (≈ 31.6 µg/mL).
Same read-out and setting: the figure for `CC(C)NC(=O)c1nn(-c2ccc(OC(F)(F)F)cc2)c(=O)c2c(N)scc12` [Compound 48, 5-Amino-N-isopropyl-4-oxo-3-(4-(trifluoromethoxy)-phenyl)-3,4-dihydrothieno[3,4-d]pyridazine-1-carboxamide] is 80 µM (≈ 33 µg/mL); for `CC(C)NC(=O)c1nn(-c2ccc(O)cc2)c(=O)c2c(N)scc12` [Compound 49, 5-Amino-3-(4-hydroxyphenyl)-N-isopropyl-4-oxo-3,4-dihydrothieno[3,4-d]pyridazine-1-carboxamide] it is above 200 µM; for `CC(C)c1ccc(-n2nc(C(=O)NC3CC3)c3csc(N)c3c2=O)cc1` [Compound 50, 5-Amino-N-cyclopropyl-3-(4-isopropylphenyl)-4-oxo-3,4-dihydrothieno[3,4-d]pyridazine-1-carboxamide] it is 80 µM (≈ 29.5 µg/mL).
Same read-out and setting: next, `CCOC(=O)c1c(C(=O)c2ccccc2)csc1N` [Compound 54, Ethyl 2-amino-4-benzoylthiophene-3-carboxylate]: above 200 µM; `Cc1n[nH]c(=O)c2c(N)scc12` [Compound 55, 7-Amino-4-methylthieno[3,4-d]pyridazin-1(2H)-one]: above 200 µM.
Still for that read-out and setting: the figure for `Cc1nn(C(C)C)c(=O)c2c(N)scc12` [Compound 57, 7-Amino-2-isopropyl-4-methylthieno[3,4-d]pyridazin-1(2H)-one] is 80 µM (≈ 17.9 µg/mL); for `Cc1nn(CC(F)(F)F)c(=O)c2c(N)scc12` [Compound 58, 7-Amino-4-methyl-2-(2,2,2-trifluoroethyl)thieno[3,4-d]pyridazin-1(2H)-one] it is above 200 µM.
In the case of `Cc1nn(C2CCCCC2)c(=O)c2c(N)scc12` [Compound 59, 7-Amino-2-cyclohexyl-4-methylthieno[3,4-d]pyridazin-1(2H)-one], the solubility is above 200 µM.
Still for that read-out and setting: the figure for `Cc1nn(-c2ccccn2)c(=O)c2c(N)scc12` [Compound 60, 7-Amino-4-methyl-2-(pyridin-2-yl)thieno[3,4-d]pyridazin-1(2H)-one] is above 200 µM.
In turn, `Cc1nn(-c2cccnc2)c(=O)c2c(N)scc12` [Compound 61, 7-Amino-4-methyl-2-(pyridin-3-yl)thieno[3,4-d]pyridazin-1(2H)-one] had a solubility above 200 µM.
On the same count and under the same terms, next, `Cc1nn(-c2ccc(Cl)cc2)c(=O)c2c(N)scc12` [Compound 63, 7-Amino-2-(4-chlorophenyl)-4-methylthieno[3,4-d]pyridazin-1(2H)-one]: 80 µM (≈ 23.3 µg/mL); `Nc1scc2c(-c3ccccc3)nn(CC(F)(F)F)c(=O)c12` [Compound 64, 7-Amino-4-phenyl-2-(2,2,2-trifluoroethyl)thieno[3,4-d]pyridazin-1(2H)-one]: above 200 µM.
Same read-out and setting: next, `CC(C)n1nc(-c2ccccc2)c2csc(N)c2c1=O` [Compound 65, 7-Amino-2-isopropyl-4-phenylthieno[3,4-d]pyridazin-1(2H)-one]: above 200 µM.
The same measure, in the same setting: next, `CCOC(=O)c1nn(-c2ccc(Cl)cc2)c(=O)c2c(NC)scc12` [Compound 66, Ethyl 3-(4-chlorophenyl)-5-(methylamino)-4-oxo-3,4-dihydrothieno[3,4-d]pyridazine-1-carboxylate]: 80 µM (≈ 29.1 µg/mL); `CCOC(=O)c1nn(-c2ccc(Cl)cc2)c(=O)c2c(N)sc(Cl)c12` [Compound 67, Ethyl 5-amino-7-chloro-3-(4-chlorophenyl)-4-oxo-3,4-dihydrothieno[3,4-d]pyridazine-1-carboxylate]: 32 µM (≈ 12.3 µg/mL); `CCOC(=O)c1nn(-c2ccc(Cl)cc2)c(=O)c2c(N)sc(Br)c12` [Compound 68, Ethyl 5-amino-7-bromo-3-(4-chlorophenyl)-4-oxo-3,4-dihydrothieno[3,4-d]pyridazine-1-carboxylate]: 12.8 µM (≈ 5.49 µg/mL).
`CCOC(=O)c1nn(-c2ccc(Cl)cc2)c(=O)c2c1C(O)NC2=O` (stereo not shown) [Compound 69, Ethyl 2-(4-chlorophenyl)-5-hydroxy-1,7-dioxo-2,5,6,7-tetrahydro-1H-pyrrolo[3,4-d]pyridazine-4-carboxylate] displayed a solubility above 200 µM.
Still for that read-out and setting: next, `O=C(O)c1nn(-c2ccc(F)cc2)c(=O)c2c1CSC2=O` [Compound 70, 3-(4-Fluorophenyl)-4,5-dioxo-3,4,5,7-tetrahydrothieno[3,4-d]pyridazine-1-carboxylic acid]: above 200 µM.

Test system in a further series: not listed separately
Briefly: Brain and plasma levels 1 h after i.p. administration of 5 mg/kg. The class given is in vivo, B6C3F1 mice. Conditions: mice, 5 mg/kg i.p. An outline of the steps: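 Mice got a single i.p. 5 mg/kg dose of test compound and were sacrificed 1 h later. Perfused brain hemispheres were sonicated in 10 mM ammonium acetate, pH 5.7 (50% w/v). Plasma came from EDTA-treated blood spun 10 min at 4500g, 4 °C. Samples were acetonitrile-precipitated and spun at 15000g. Supernatants went to LC-MS/MS (MRM, C18, 35 °C) and were quantified against matrix-matched linear standard curves.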
With `Cc1n[nH]c(=O)c2c(N)scc12` [Compound 55, 7-Amino-4-methylthieno[3,4-d]pyridazin-1(2H)-one], the “Plasma levels 1 h after dosing” value is recorded as “low plasma levels”.

Staying with this series, now noted: mice, 1 h after 5 mg/kg i.p.
`Cc1n[nH]c(=O)c2c(N)scc12` [Compound 55, 7-Amino-4-methylthieno[3,4-d]pyridazin-1(2H)-one]: the Brain level result is listed as “BLD ^d” and the Plasma level entry is recorded as “BLD ^d”.
On to `CC(C)NC(=O)c1nn(-c2ccc(Cl)cc2)c(=O)c2c1CSC2=O` [Compound 72, 3-(4-Chlorophenyl)-N-isopropyl-4,5-dioxo-3,4,5,7-tetrahydrothieno[3,4-d]pyridazine-1-carboxamide], for which the “Brain penetration” value is recorded as “not brain-penetrant”.

These data come from paper PMC4304654 (Bioorganic & medicinal chemistry, 2012).
